Converted amounts (≈) assume the structure as drawn. The source made the active and inactive calls. The rule behind the calls is not given here.

Here are results for 23 compounds from ChEMBL document CHEMBL4028912, “Novel Aryl Substituted Pyrazoles as Small Molecule Inhibitors of Cytochrome P450 CYP121A1: Synthesis and Antimycobacterial Evaluation” (J Med Chem, 2017).

Experiment [1] concerns Mycobacterium tuberculosis. Kind of experiment: Antimycobacterial activity against Mycobacterium tuberculosis H37Rv after 7 days by resazurin microtiter assay. The following applies: 168 h. Format: functional. The essentials:
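M. tuberculosis H37Rv grown in 7H9 with 10% OADC at 37 °C to mid-log (OD600 0.4–0.6). Inoculum adjusted to McFarland no. 1, diluted 1:20. Compounds from DMSO stocks, final 0.39–100 μg/mL; rifampicin 0.004–1 μg/mL as control. After 7 days at 37 °C, 0.01% resazurin added, read 24 h later by fluorescence (530/590 nm). MIC = lowest concentration giving 90% inhibition.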

Experiment [2] relates to Mycobacterium tuberculosis. Briefly: Binding affinity to Mycobacterium tuberculosis CYP121A1 expressed in Escherichia coli TG1 (DE3) assessed as Soret peak shift by UV-visible scanning spectrophotometric analysis. The essentials:
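Purified CYP121A1 (typically 3–5 μM) titrated at 28 °C in 100 mM KPi, 200 mM KCl, pH 7.85, 0.004% Triton X-100. Ligand added stepwise from DMSO stocks until saturation. Spectra 250–800 nm were recorded. Soret shift was judged from the difference spectra, with a red shift taken as type II.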

Experiment [3] can be described thus: Binding affinity to Mycobacterium tuberculosis CYP121A1 expressed in Escherichia coli TG1 (DE3) by UV-visible scanning spectrophotometric analysis. The essentials:
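Purified CYP121A1 (typically 3–5 μM) in 100 mM KPi, 200 mM KCl, pH 7.85, 0.004% Triton X-100, at 28 °C. Ligand added stepwise from DMSO stocks until no further spectral change. ΔAmax (peak minus trough of difference spectra) was plotted against [ligand] and fitted to a hyperbolic or Hill equation. Triplicate titrations were run and Kd was averaged.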

In turn, `Fc1ccc(-c2nn(-c3ccccc3)cc2Cn2cncn2)cc1` came in with an MIC90 in experiment [1] of 25 µg/mL (≈ 78.3 µM). The Activity in experiment [2] lay in the range of 416 to 423 nm. The Kd in experiment [3] stood at 35.6 µM.

In experiment [1], `Ic1ccc(-c2nn(-c3ccccc3)cc2Cn2cncn2)cc1` came in with an MIC90 of 50 µg/mL (≈ 117 µM). Also, the result in experiment [2] was inactive.

As to `O=C(NCCn1ccnc1)c1cn(-c2ccccc2)nc1-c1ccc(F)cc1`, the MIC90 in experiment [1] was above 100 µg/mL. Besides, the result in experiment [2] was inactive.

Compound `c1ccc(-c2nn(-c3ccccc3)cc2Cn2cncn2)cc1` gave an MIC90 in experiment [1] of 50 µg/mL (≈ 166 µM). The Activity in experiment [2] lay in the range of 416 to 422 nm. In experiment [3], the Kd amounted to 73.5 µM.

`Brc1ccc(-c2nn(-c3ccccc3)cc2Cn2cncn2)cc1`: in experiment [1], the MIC90 stood at 25 µg/mL (≈ 65.7 µM). In experiment [2], the Activity lay in the range of 416 to 418 nm. The compound further registered a Kd in experiment [3] of 193 µM.

As for `COc1ccc(-c2nn(-c3ccccc3)cc2Cn2ccnc2)cc1`, in experiment [1], the MIC90 was 25 µg/mL (≈ 75.7 µM). Further, the Activity in experiment [2] was 416 to 421 nm. Further, binding in experiment [3] was characterised by a dissociation constant (Kd) of 11.4 µM.

`Ic1ccc(-c2nn(-c3ccccc3)cc2Cn2ccnc2)cc1`: in experiment [1], the MIC90 worked out at 6.25 µg/mL (≈ 14.7 µM). For the same compound, the Activity in experiment [2] lay within 416 to 422 nm. Also, binding in experiment [3] was characterised by a dissociation constant (Kd) of 13.6 µM.

Turning to `c1ccc(-c2nn(-c3ccccc3)cc2Cn2ccnc2)cc1`, the MIC90 in experiment [1] came out at 12.5 µg/mL (≈ 41.6 µM). Besides, in experiment [2], the Activity lay in the range of 416 to 424 nm. In experiment [3], binding was put at a Kd of 2.63 µM.

In experiment [1], `N#Cc1ccc(-c2nn(-c3ccccc3)cc2Cn2ccnc2)cc1` displayed an MIC90 of 100 µg/mL (≈ 307 µM). Further, the Activity in experiment [2] lay in the range of 416 to 418 nm. In addition, the affinity in experiment [3], expressed as Kd, was 45.9 µM.

In turn, `Fc1ccc(-c2nn(-c3ccccc3)cc2Cn2ccnc2)cc1` displayed an MIC90 in experiment [1] of 25 µg/mL (≈ 78.5 µM). For the same compound, in experiment [2], the Activity lay within 416 to 424 nm. In experiment [3], this compound gave a Kd of 4.16 µM.

Consider `Cc1ccc(-c2nn(-c3ccccc3)cc2C(=O)NCCn2ccnc2)cc1`, for which the MIC90 in experiment [1] is above 100 µg/mL. The Activity in experiment [2] was in the range of 416 to 418 nm. The same compound returned a dissociation constant Kd in experiment [3] of 290 µM.

Regarding `COc1ccc(-c2nn(-c3ccccc3)cc2Cn2cncn2)cc1`, the MIC90 in experiment [1] was 25 µg/mL (≈ 75.4 µM). For the same compound, the Activity in experiment [2] was 416 to 420 nm. Further, the Kd in experiment [3] was 96.5 µM.

Consider `Clc1ccccc1C(c1ccccc1)(c1ccccc1)n1ccnc1` [CLOTRIMAZOLE], for which the MIC90 in experiment [1] amounted to 20 µg/mL (≈ 58 µM).

Regarding `Brc1ccc(-c2nn(-c3ccccc3)cc2Cn2ccnc2)cc1`, the MIC90 in experiment [1] came out at 6.25 µg/mL (≈ 16.5 µM). Besides, in experiment [2], the Activity lay within 416 to 420 nm. Moreover, in experiment [3], the Kd was 19.5 µM.

In turn, `O=C(NCCn1ccnc1)c1cn(-c2ccccc2)nc1-c1ccccc1` showed an MIC90 in experiment [1] above 100 µg/mL. In addition, in experiment [2], the Activity fell in the range of 416 to 418 nm. For the same compound, in experiment [3], the equilibrium dissociation constant (Kd) is 394 µM.

In experiment [1], `Clc1ccc(-c2nn(-c3ccccc3)cc2Cn2cncn2)cc1` yielded an MIC90 of 25 µg/mL (≈ 74.4 µM). The Activity in experiment [2] fell in the range of 416 to 421 nm. For the same compound, binding in experiment [3] was characterised by a dissociation constant (Kd) of 83.8 µM.

On to `O=C(NCCn1ccnc1)c1cn(-c2ccccc2)nc1-c1ccc(Cl)cc1`, for which, in experiment [1], the MIC90 is above 100 µg/mL. Further, the result in experiment [2] was inactive.

Regarding `Clc1ccc(-c2nn(-c3ccccc3)cc2Cn2ccnc2)cc1`, the MIC90 in experiment [1] was found to be 12.5 µg/mL (≈ 37.3 µM). The Activity in experiment [2] is 416 to 422 nm. The compound further registered a Kd in experiment [3] of 7.42 µM.

The compound `Cc1ccc(-c2nn(-c3ccccc3)cc2Cn2ccnc2)cc1` displayed an MIC90 in experiment [1] of 12.5 µg/mL (≈ 39.8 µM). Further, the Activity in experiment [2] is 416 to 422 nm. For the same compound, the Kd in experiment [3] was 5.36 µM.

In turn, `Cc1ccc(-c2nn(-c3ccccc3)cc2Cn2cncn2)cc1` displayed an MIC90 in experiment [1] above 100 µg/mL. For the same compound, the Activity in experiment [2] was 416 to 418 nm. The Kd in experiment [3] worked out at 187 µM.

`COc1ccc(-c2nn(-c3ccccc3)cc2C(=O)NCCn2ccnc2)cc1` gave an MIC90 in experiment [1] of 100 µg/mL (≈ 258 µM). Also, the Activity in experiment [2] was in the range of 416 to 418 nm. This compound came in with a Kd in experiment [3] of 314 µM.

Turning to `N#Cc1ccc(-c2nn(-c3ccccc3)cc2Cn2cncn2)cc1`, the MIC90 in experiment [1] is above 100 µg/mL. Further, the outcome in experiment [2] was inactive.

Regarding `OC(Cn1cncn1)(Cn1cncn1)c1ccc(F)cc1F` [FLUCONAZOLE], the MIC90 in experiment [1] is above 100 µg/mL.
